Assay results taken from ChEMBL document CHEMBL1136765, “1,3-dioxolane-based ligands as a novel class of alpha1-adrenoceptor antagonists” (J Med Chem, 2003).

Key:
[1] = molecular target: T1, Alpha-1D adrenergic receptor (Rattus norvegicus, UniProt P23944); experiment: Antagonistic activity against (-)-noradrenaline-induced contraction of rat thoracic aorta (Alpha-1D adrenergic receptor); type: functional, tissue-based; settings: read-out: pA2 (converted)
T1 sequence (P23944 whole entry): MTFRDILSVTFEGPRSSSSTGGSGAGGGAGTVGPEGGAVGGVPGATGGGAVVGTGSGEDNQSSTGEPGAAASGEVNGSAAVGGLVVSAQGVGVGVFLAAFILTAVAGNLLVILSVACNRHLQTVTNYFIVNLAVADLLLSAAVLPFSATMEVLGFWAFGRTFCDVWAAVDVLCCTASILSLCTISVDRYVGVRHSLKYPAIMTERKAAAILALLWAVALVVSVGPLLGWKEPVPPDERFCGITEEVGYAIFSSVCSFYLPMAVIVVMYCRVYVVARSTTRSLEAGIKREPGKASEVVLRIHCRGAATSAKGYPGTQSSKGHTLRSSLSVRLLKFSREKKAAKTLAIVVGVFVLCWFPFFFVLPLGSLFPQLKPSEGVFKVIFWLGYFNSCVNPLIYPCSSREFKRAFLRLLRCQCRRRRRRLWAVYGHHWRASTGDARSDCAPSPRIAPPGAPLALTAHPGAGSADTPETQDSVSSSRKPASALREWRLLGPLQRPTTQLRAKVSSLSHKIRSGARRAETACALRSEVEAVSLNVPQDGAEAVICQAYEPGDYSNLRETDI
Method in brief: (§1)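 Endothelium-denuded rat thoracic aorta strips (denudation confirmed by no 100 µM acetylcholine relaxation after 1 µM noradrenaline) in Tyrode, 1 g tension, ≥2 h equilibration. Cumulative (-)-noradrenaline curves at 1 h intervals; third as control, antagonist 30 min before fourth.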

[2] = molecular target: T2, Alpha-1B adrenergic receptor (Rattus norvegicus) (UniProt P15823); experiment: Inhibition of (-)-phenylephrine-induced contraction of rat spleen (Alpha-1B adrenergic receptor ); type: functional, tissue-based
T2 sequence (whole entry): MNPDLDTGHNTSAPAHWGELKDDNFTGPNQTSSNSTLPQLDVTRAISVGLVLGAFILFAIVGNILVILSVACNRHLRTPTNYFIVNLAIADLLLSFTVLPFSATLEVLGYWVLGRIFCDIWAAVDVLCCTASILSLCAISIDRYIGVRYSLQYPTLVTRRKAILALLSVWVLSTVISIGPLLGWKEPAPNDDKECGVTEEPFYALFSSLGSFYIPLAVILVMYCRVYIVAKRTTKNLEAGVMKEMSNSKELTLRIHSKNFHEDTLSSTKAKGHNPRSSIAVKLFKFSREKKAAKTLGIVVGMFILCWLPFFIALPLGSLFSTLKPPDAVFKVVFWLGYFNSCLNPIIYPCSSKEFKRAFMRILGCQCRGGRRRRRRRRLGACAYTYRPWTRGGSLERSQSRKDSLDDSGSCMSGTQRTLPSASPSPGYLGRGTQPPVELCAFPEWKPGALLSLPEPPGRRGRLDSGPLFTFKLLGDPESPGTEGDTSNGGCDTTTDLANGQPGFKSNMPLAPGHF
Method in brief: (§2)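 Rat spleen strips in buffer containing 4 µM propranolol to block β-adrenoceptors, 1 g resting tension, 2 h equilibration. Isometric cumulative phenylephrine curves at 30 min intervals; first discarded, second control.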

[3] = Selectivity over human alpha-1d/alpha-1b receptor
[4] = molecular target: T3, Alpha-1D adrenergic receptor (Rattus norvegicus) (UniProt P23944); experiment: Inhibition of (-)-noradrenaline-induced contraction of rat thoracic aorta (Alpha-1D adrenergic receptor); type: functional, tissue-based; method in brief: as §1
T3 sequence (whole entry): T1 sequence (P23944 whole entry)

[5] = molecular target: T4, Alpha-1B adrenergic receptor (Rattus norvegicus, UniProt P15823); experiment: Antagonistic activity against (-)-phenylephrine-induced contraction of rat spleen (Alpha-1B adrenergic receptor ); type: functional, tissue-based; settings: read-out: pA2 (converted); method in brief: as §2
T4 sequence (P15823 whole entry): T2 sequence (whole entry)

[6] = molecular target: T5, Alpha-1A adrenergic receptor (Rattus norvegicus, UniProt P43140); experiment: Antagonistic activity against (-)-noradrenaline-induced contraction of rat prostatic vas deferens (alpha1A receptor); type: functional, tissue-based; settings: read-out: pA2 (converted)
T5 sequence (P43140 whole entry): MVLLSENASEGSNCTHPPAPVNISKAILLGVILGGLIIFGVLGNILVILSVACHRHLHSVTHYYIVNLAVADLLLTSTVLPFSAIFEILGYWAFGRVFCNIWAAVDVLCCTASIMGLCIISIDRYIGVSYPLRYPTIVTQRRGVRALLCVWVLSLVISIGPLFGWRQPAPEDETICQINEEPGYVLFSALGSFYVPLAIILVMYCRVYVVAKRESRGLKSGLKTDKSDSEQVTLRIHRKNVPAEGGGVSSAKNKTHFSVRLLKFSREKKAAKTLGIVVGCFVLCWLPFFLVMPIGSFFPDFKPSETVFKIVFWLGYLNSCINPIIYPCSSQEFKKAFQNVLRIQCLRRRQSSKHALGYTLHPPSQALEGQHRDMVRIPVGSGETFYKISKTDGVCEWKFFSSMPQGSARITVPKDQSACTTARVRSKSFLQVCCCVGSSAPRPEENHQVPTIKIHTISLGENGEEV
Method in brief: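 Rat prostatic vas deferens portion equilibrated 60 min, washed every 15 min, primed twice with 10 µM noradrenaline, re-equilibrated 60 min; control noradrenaline concentration-response curve, then antagonist 30 min before repeat curve.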

| SMILES | Kb [1] [nM] | pKb [2] | Selectivity [3] | pKb [4] | Kb [5] [nM] | Kb [6] [nM] |
| --- | --- | --- | --- | --- | --- | --- |
| O=C(O)C(=O)O.c1ccc(OCCNCC2COC(c3ccccc3)(c3ccccc3)O2)cc1 (stereo not drawn) | 4.27 | 5.86 | 6 | – | – | – |
| CN(CCOc1ccccc1)CC1COC(c2ccccc2)(c2ccccc2)O1.O=C(O)C(=O)O (stereo not drawn) | – | 5.31 | < 0.3 | 6.06 | – | – |
| COc1ccccc1OCCNCC1COC(c2ccccc2)(c2ccccc2)O1.O=C(O)C(=O)O (stereo not drawn) | 2.24 | – | 7 | – | 43.7 | 29.5 |
| C[N+](C)(CCOc1ccccc1)CC1COC(c2ccccc2)(c2ccccc2)O1.O=C([O-])C(=O)O (stereo not drawn) | – | 5.6 | < 0.02 | 6.19 | – | – |
